Source: ChEMBL document CHEMBL1152649, “Synthesis, cytotoxicity and human telomerase inhibition activities of a series of 1,2-heteroannelated anthraquinones and anthra[1,2-d]imidazole-6,11-dione homologues” (2009)
Active and inactive are the calls of the source. The rule behind the calls is not given here.

Assays:
MDA-MB-231 = experiment: Growth inhibition of human MDA-MB-231 cells; assay type: functional
How it was run: (§1)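 NCI 60 cancer cell line screen run per the Developmental Therapeutics Program protocol. Dose–response curves were plotted against log10 drug concentration for each cell line within its subpanel, and mean graph midpoint values were calculated.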

[1] = Growth inhibition of human Hs 578T cells; assay type: functional; how it was run: as §1
[2] = biological target: Telomerase reverse transcriptase (Homo sapiens) (UniProt O14746); experiment: Inhibition of telomerase in human H1299 cells up to 100 uM by TRAP assay; assay type: cell-based
How it was run: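 PCR-based telomeric repeat amplification protocol (TRAP). The telomerase source was total lysate of H1299 lung cancer cells, with protein measured against BSA standards. Controls were extract without inhibitor and RNase A-treated extract.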

EKVX = experiment: Antiproliferative activity against human EKVX cells assessed as cell growth at 10 uM; assay type: functional; conditions: read-out: Activity
How it was run: (§2)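 NCI 60 cell line panel, single-dose screen (10^-5 M) run by the developmental therapeutics program protocol. Results are given as growth percent of treated cells relative to untreated control cells for each line.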

SW-620 = experiment: Antiproliferative activity against human SW620 cells assessed as cell growth at 10 uM; assay type: functional; conditions: read-out: Activity
How it was run: (§3)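 NCI 60 cell line panel, single dose (10^-5 M), run per the Developmental Therapeutics Program protocol (one dose mean graph). Each result is the growth percentage of treated cells relative to untreated control cells.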

MCF7 [3] = experiment: Antiproliferative activity against human MCF7 cells assessed as cell growth at 10 uM; assay type: functional; conditions: read-out: Activity; how it was run: as §2
MDA-MB-468 = experiment: Antiproliferative activity against human MDA-MB-468 cells assessed as cell growth at 10 uM; assay type: functional; conditions: read-out: Activity; how it was run: as §2
SK-OV-3 [4] = experiment: Antiproliferative activity against human SKOV3 cells assessed as cell growth at 10 uM; assay type: functional; conditions: read-out: Activity; how it was run: as §2
MOLT-4 [5] = experiment: Antiproliferative activity against human MOLT4 cells assessed as cell growth at 10 uM; assay type: functional; conditions: read-out: Activity; how it was run: as §2
UACC-62 [6] = experiment: Antiproliferative activity against human UACC62 cells assessed as cell growth at 10 uM; assay type: functional; conditions: read-out: Activity; how it was run: as §3
DU-145 = experiment: Antiproliferative activity against human DU145 cells assessed as cell growth at 10 uM; assay type: functional; conditions: read-out: Activity; how it was run: as §2
SF-539 = experiment: Antiproliferative activity against human SF539 cells assessed as cell growth at 10 uM; assay type: functional; conditions: read-out: Activity; how it was run: as §2
K562 = experiment: Growth inhibition of human K562 cells; assay type: functional; how it was run: as §1
MOLT-4 [7] = experiment: Growth inhibition of human MOLT4 cells; assay type: functional; how it was run: as §1
A549 = experiment: Growth inhibition of human A549 cells; assay type: functional; how it was run: as §1
HOP-92 = experiment: Growth inhibition of human HOP92 cells; assay type: functional; how it was run: as §1
NCI-H226 [8] = experiment: Growth inhibition of human NCI-H226 cells; assay type: functional; how it was run: as §1
NCI-H522 = experiment: Growth inhibition of human NCI-H522 cells; assay type: functional; how it was run: as §1
COLO 205 = experiment: Growth inhibition of human COLO205 cells; assay type: functional; how it was run: as §1
HCT-15 [9] = experiment: Growth inhibition of human HCT15 cells; assay type: functional; how it was run: as §1
SF-268 = experiment: Growth inhibition of human SF268 cells; assay type: functional
How it was run: (§4)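 Assayed in the NCI 60 human cancer cell line panel under the Developmental Therapeutics Program protocol. For each line, dose–response curves were plotted against log10 drug concentration. In the one-dose screen at 10^-5 M, growth was given as percent of untreated control cells, and mean graph midpoint values were averaged.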

SF-295 = experiment: Growth inhibition of human SF295 cells; assay type: functional; how it was run: as §4
SNB-19 = experiment: Growth inhibition of human SNB19 cells; assay type: functional; how it was run: as §4
U-251 = experiment: Growth inhibition of human U251 cells; assay type: functional; how it was run: as §4
SK-MEL-28 = experiment: Growth inhibition of human SK-MEL-28 cells; assay type: functional; how it was run: as §4
UACC-257 = experiment: Growth inhibition of human UACC257 cells; assay type: functional; how it was run: as §4
UACC-62 [10] = experiment: Growth inhibition of human UACC62 cells; assay type: functional; how it was run: as §4
OVCAR-3 = experiment: Growth inhibition of human OVCAR-3 cells; assay type: functional; how it was run: as §1
OVCAR-5 = experiment: Growth inhibition of human OVCAR5 cells; assay type: functional; how it was run: as §1
OVCAR-8 = experiment: Growth inhibition of human OVCAR8 cells; assay type: functional; how it was run: as §1
SK-OV-3 [11] = experiment: Growth inhibition of human SKOV3 cells; assay type: functional; how it was run: as §4
A498 = experiment: Growth inhibition of human A498 cells; assay type: functional; how it was run: as §1
SN12C = experiment: Growth inhibition of human SN12C cells; assay type: functional; how it was run: as §4
MCF7 [12] = experiment: Growth inhibition of human MCF7 cells; assay type: functional; how it was run: as §1
NCI-H226 [13] = experiment: Antiproliferative activity against human NCI-H226 cells assessed as cell growth at 10 uM; assay type: functional; conditions: read-out: Activity; how it was run: as §2
HCT-15 [14] = experiment: Antiproliferative activity against human HCT15 cells assessed as cell growth at 10 uM; assay type: functional; conditions: read-out: Activity; how it was run: as §2
HT-29 = experiment: Antiproliferative activity against human HT-29 cells assessed as cell growth at 10 uM; assay type: functional; conditions: read-out: Activity; how it was run: as §2
KM12 = experiment: Antiproliferative activity against human KM12 cells assessed as cell growth at 10 uM; assay type: functional; conditions: read-out: Activity; how it was run: as §2
[15] = biological target: Telomerase reverse transcriptase (Homo sapiens) (UniProt O14746); experiment: Inhibition of TERT in human H1299 cells assessed as residual transcriptional activity at 1 uM after 24 hrs by SEAP reporter gene assay; values are per cent of control
[16] = biological target: Telomerase reverse transcriptase (Homo sapiens) (UniProt O14746); experiment: Inhibition of TERT in human H1299 cells assessed as residual transcriptional activity at 100 uM after 24 hrs by SEAP reporter gene assay; values are per cent of control
[17] = read-out: LC50 (the source's name)

Telomerase reverse transcriptase (Homo sapiens), sequence (O14746 whole entry): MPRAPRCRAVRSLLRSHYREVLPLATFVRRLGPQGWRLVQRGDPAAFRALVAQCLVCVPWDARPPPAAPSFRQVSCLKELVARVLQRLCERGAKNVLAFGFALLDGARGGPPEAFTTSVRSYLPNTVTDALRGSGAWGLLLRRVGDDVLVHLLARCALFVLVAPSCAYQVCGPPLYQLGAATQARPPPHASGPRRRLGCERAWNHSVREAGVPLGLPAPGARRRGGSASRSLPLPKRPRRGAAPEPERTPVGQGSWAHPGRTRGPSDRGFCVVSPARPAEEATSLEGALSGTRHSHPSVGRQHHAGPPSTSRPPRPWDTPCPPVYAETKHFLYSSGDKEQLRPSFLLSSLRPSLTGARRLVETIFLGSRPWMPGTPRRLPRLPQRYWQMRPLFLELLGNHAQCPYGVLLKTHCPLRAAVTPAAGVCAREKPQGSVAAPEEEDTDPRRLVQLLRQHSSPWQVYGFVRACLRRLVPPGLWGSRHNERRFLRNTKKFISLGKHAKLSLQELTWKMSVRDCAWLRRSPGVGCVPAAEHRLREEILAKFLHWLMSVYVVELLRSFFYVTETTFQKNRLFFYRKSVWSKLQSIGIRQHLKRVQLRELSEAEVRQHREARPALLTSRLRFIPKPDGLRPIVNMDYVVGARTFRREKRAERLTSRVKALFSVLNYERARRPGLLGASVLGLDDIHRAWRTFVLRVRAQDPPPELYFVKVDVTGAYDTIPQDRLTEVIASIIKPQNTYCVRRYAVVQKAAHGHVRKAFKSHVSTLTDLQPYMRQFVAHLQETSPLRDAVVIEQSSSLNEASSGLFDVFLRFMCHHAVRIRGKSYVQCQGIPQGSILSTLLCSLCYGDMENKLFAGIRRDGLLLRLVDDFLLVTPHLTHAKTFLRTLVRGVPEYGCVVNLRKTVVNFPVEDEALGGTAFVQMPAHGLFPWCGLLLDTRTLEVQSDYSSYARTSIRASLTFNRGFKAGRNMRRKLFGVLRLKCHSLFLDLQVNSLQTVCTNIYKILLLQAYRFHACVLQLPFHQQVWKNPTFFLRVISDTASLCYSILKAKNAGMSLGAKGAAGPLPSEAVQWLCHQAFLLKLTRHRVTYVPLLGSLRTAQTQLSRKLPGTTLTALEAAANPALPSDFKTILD

With `O=C1c2ccccc2C(=O)c2c1ccc1nsnc21` the GI50 (MDA-MB-231) was 1.75 µM, the LC50 (concentration killing 50% of cells) (MDA-MB-231) was > 100 µM and the TGI (MDA-MB-231) was 5.9 µM. The GI50 [1] was 1.41 µM, the LC50 [1] was 56 µM and the TGI [1] was 5.02 µM. For the same compound, the inhibition [2] was “inactive”, the growth at 10 µM (EKVX) was 103% and the growth at 10 µM (SW-620) was 7.3%. It also gave a growth at 10 µM (MCF7 [3]) of -50.7%, a growth at 10 µM (MDA-MB-468) of -73.2% and a growth at 10 µM (SK-OV-3 [4]) of 101%. For the same compound, the growth at 10 µM (MOLT-4 [5]) was -40.1%, the growth at 10 µM (UACC-62 [6]) was -82.3% and the growth at 10 µM (DU-145) was 40.8%. For the same compound, the growth at 10 µM (SF-539) was -47.1%, the GI50 (K562) was 1.92 µM and the LC50 (K562) was 41.2 µM. For the same compound, the TGI (K562) was 15.9 µM, the GI50 (MOLT-4 [7]) was 0.49 µM and the TGI (MOLT-4 [7]) was 1.84 µM. The CC50 (MOLT-4 [7]; [17]) was 4.71 µM, the GI50 (A549) was 14.7 µM and the TGI (A549) was 36.6 µM. For the same compound, the CC50 (A549; [17]) was 91 µM, the GI50 (HOP-92) was 2.52 µM and the TGI (HOP-92) was 6.64 µM. The CC50 (HOP-92; [17]) was > 100 µM, the GI50 (NCI-H226 [8]) was 4.48 µM and the TGI (NCI-H226 [8]) was 21.6 µM. It also gave a CC50 (NCI-H226 [8]; [17]) of 63.7 µM, a GI50 (NCI-H522) of 1.66 µM and a TGI (NCI-H522) of 3.93 µM. It also gave a CC50 (NCI-H522; [17]) of 9.31 µM, a GI50 (COLO 205) of 13.4 µM and a TGI (COLO 205) of 28.9 µM. For the same compound, the CC50 (COLO 205; [17]) was 62.4 µM, the GI50 (HCT-15 [9]) was 1.71 µM and the TGI (HCT-15 [9]) was 3.72 µM. The CC50 (HCT-15 [9]; [17]) was 8.12 µM, the GI50 (SF-268) was 2.17 µM and the TGI (SF-268) was 5.77 µM. The CC50 (SF-268; [17]) was 27.7 µM, the GI50 (SF-295) was 1.9 µM and the TGI (SF-295) was 4.04 µM. It also gave a CC50 (SF-295; [17]) of 8.56 µM, a GI50 (SNB-19) of 2.28 µM and a TGI (SNB-19) of 5.82 µM. The CC50 (SNB-19; [17]) was 26 µM, the GI50 (U-251) was 1.61 µM and the TGI (U-251) was 2.96 µM. It also gave a CC50 (U-251; [17]) of 5.44 µM, a GI50 (SK-MEL-28) of 1.85 µM and a TGI (SK-MEL-28) of 3.38 µM. The CC50 (SK-MEL-28; [17]) was 6.18 µM, the GI50 (UACC-257) was 1.74 µM and the TGI (UACC-257) was 3.51 µM. For the same compound, the CC50 (UACC-257; [17]) was 7.09 µM, the GI50 (UACC-62 [10]) was 1.45 µM and the TGI (UACC-62 [10]) was 2.9 µM. It also gave a CC50 (UACC-62 [10]; [17]) of 5.79 µM, a GI50 (OVCAR-3) of 0.55 µM and a TGI (OVCAR-3) of 2.46 µM. It also gave a CC50 (OVCAR-3; [17]) of 11.1 µM, a GI50 (OVCAR-5) of 1.91 µM and a TGI (OVCAR-5) of 4.11 µM. It also gave a CC50 (OVCAR-5; [17]) of 8.84 µM, a GI50 (OVCAR-8) of 1.66 µM and a TGI (OVCAR-8) of 4.68 µM. The CC50 (OVCAR-8; [17]) was 59.8 µM, the GI50 (SK-OV-3 [11]) was 7.71 µM and the TGI (SK-OV-3 [11]) was 22.5 µM. The CC50 (SK-OV-3 [11]; [17]) was 53.4 µM, the GI50 (A498) was 12.4 µM and the TGI (A498) was 25.4 µM. It also gave a CC50 (A498; [17]) of 52 µM, a GI50 (SN12C) of 1.33 µM and a TGI (SN12C) of 3.17 µM. It also gave a CC50 (SN12C; [17]) of 7.56 µM, a GI50 (MCF7 [12]) of 1.53 µM and a TGI (MCF7 [12]) of 3.34 µM. The CC50 (MCF7 [12]; [17]) was 7.29 µM, the growth at 10 µM (NCI-H226 [13]) was 97.8% and the growth at 10 µM (HCT-15 [14]) was 1.48%. For the same compound, the growth at 10 µM (HT-29) was 117%, the growth at 10 µM (KM12) was 98.6% and the residual activity [15] was 89%. It also gave a residual activity [16] of 9%.
